In ChEMBL document CHEMBL4402612, “Heterodimeric Analogues of the Potent Y1R Antagonist 1229U91, Lacking One of the Pharmacophoric C-Terminal Structures, Retain Potent Y1R Affinity and Show Improved Selectivity over Y4R” (J Med Chem, 2020):
Positions of bridges follow the written chain, without caps; N, C: chain ends. Non-standard residues stand in square brackets, D forms with d. Residues, ends and D or L forms follow the SMILES beside them. Chains are numbered I, II in the order given. Orn = NCCC[C@H](N)C(=O)O; Dab = NCC[C@H](N)C(=O)O; Dap = NC[C@H](N)C(=O)O

Key:
[1] = target: T1, Neuropeptide Y receptor type 1 (Homo sapiens, UniProt P25929); test: Displacement of (sCy5)-[Lys2 Arg4]-BVD15 from GFP-tagged Y1R in human HEK293T cells assessed as inhibitory constant incubated for 5 mins followed by (sCy5)-[Lys2 Arg4]-BVD15 addition and measured after 30 mins by fluorescence based assay; format: cell-based
T1 sequence (P25929 whole entry): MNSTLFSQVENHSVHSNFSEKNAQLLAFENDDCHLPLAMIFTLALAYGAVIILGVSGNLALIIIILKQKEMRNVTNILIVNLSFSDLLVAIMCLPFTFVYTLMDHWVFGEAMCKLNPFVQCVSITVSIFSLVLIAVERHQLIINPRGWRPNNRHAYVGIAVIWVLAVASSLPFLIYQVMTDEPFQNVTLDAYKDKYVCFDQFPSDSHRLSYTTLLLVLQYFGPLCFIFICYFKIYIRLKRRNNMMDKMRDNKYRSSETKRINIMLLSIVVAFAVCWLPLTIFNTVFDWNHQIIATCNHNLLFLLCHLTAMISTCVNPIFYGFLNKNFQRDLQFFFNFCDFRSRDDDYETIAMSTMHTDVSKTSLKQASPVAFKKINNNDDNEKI

[2] = target: T2, Neuropeptide Y receptor type 4 (Homo sapiens, UniProt P50391); test: Agonist activity at Y4R in human HEK293T cells assessed as increase in beta-arrestin recruitment incubated for 60 mins by Hoechst 33342 dye based fluorescence analysis relative to pancreatic polypeptide
T2 sequence (P50391 whole entry): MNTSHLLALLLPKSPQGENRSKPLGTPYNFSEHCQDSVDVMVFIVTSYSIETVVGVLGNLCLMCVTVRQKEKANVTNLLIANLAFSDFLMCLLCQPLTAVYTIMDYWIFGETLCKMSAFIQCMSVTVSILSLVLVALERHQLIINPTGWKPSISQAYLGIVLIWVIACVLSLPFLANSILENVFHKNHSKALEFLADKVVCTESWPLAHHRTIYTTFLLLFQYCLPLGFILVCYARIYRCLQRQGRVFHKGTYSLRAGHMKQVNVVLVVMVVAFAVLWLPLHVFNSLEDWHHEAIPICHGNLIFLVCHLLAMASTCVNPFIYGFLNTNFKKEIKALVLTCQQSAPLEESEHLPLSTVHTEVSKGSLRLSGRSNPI

Homo sapiens = organism: Homo sapiens; test: Selectivity index, ratio of Ki of GFP-tagged Y4R in human HEK293T cells to Ki GFP-tagged Y1R in human HEK293T cells; format: cell-based
How it was run: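 Ratio of mean Ki values, Y4/Y1, from whole-cell competition binding in tetracycline-induced 293TR Y1-GFP or Y4-GFP cells. Tracer was 100 nM (sCy5)-[Lys²Arg⁴]-BVD15, added after 5 min competitor preincubation, then 30 min at 37 °C, with imaging read-out.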

[3] = target: T2, Neuropeptide Y receptor type 4; test: Displacement of (sCy5)-[Lys2 Arg4]-BVD15 from GFP-tagged Y4R in human HEK293T cells assessed as inhibitory constant incubated for 5 mins followed by (sCy5)-[Lys2 Arg4]-BVD15 addition and measured after 30 mins by fluorescence based assay; format: cell-based
How it was run: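 Competitors (10^-10–10^-6 M) added in HBSS/0.1% BSA with H33342 for 5 min, then 100 nM final (sCy5)-[Lys²Arg⁴]-BVD15 for 30 min at 37 °C. Washed and imaged confocally; granule counts per cell. Non-specific binding with 100 nM PP.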

[4] = target: T2, Neuropeptide Y receptor type 4; test: Agonist activity at Y4R in human HEK293T cells assessed as increase in beta-arrestin recruitment incubated for 60 mins by Hoechst 33342 dye based fluorescence analysis

Row | SMILES | Ki [1] [nM] | Rmax [2] [%] | Ki [3] [nM] | EC50 [4] [nM] | Ratio Ki (Homo sapiens)
1 | CC[C@H](C)[C@H](N)C(=O)N[C@H]1CCC(=O)NC[C@@H](C(=O)N[C@@H](Cc2ccc(O)cc2)C(=O)N[C@@H](CCCNC(=N)N)C(=O)N[C@@H](CC(C)C)C(=O)N[C@@H](CCCNC(=N)N)C(=O)N[C@@H](Cc2ccc(O)cc2)C(N)=O)NC(=O)[C@@H]2CCCN2C(=O)[C@@H](NC(=O)[C@@H](N)[C@@H](C)CC)CCC(=O)NC[C@@H](C(=O)N[C@@H](Cc2ccc(O)cc2)C(=O)N[C@@H](CCCNC(=N)N)C(=O)N[C@@H](CC(C)C)C(=O)N[C@@H](CCCNC(=N)N)C(=O)N[C@@H](C)C(N)=O)NC(=O)[C@@H]2CCCN2C1=O (I: H-IEP[Dap]YRLRA-NH2 / II: H-IEP[Dap]YRLRY-NH2; amide I:2-II:4, I:4-II:2) | 0.257 | 55.2 | 174 | 6.76 | 676
2 | CC[C@H](C)[C@H](N)C(=O)N[C@H]1CCC(=O)NCC[C@@H](C(=O)N[C@@H](Cc2ccc(O)cc2)C(=O)N[C@@H](CCCNC(=N)N)C(=O)N[C@@H](CC(C)C)C(=O)N[C@@H](CCCNC(=N)N)C(=O)N[C@@H](Cc2ccc(O)cc2)C(N)=O)NC(=O)[C@@H]2CCCN2C(=O)[C@@H](NC(=O)[C@@H](N)[C@@H](C)CC)CCC(=O)NCC[C@@H](C(=O)N[C@@H](Cc2ccc(O)cc2)C(=O)N[C@@H](CCCNC(=N)N)C(=O)N[C@@H](CC(C)C)C(=O)N[C@@H](CCCNC(=N)N)C(=O)N[C@@H](Cc2ccc(O)cc2)C(N)=O)NC(=O)[C@@H]2CCCN2C1=O (I: H-IEP[Dab]YRLRY-NH2 / II: H-IEP[Dab]YRLRY-NH2; amide I:2-II:4, I:4-II:2) | 8.13 | 43.8 | 155 | 30.2 | 19
3 | CC[C@H](C)[C@H](N)C(=O)N[C@H]1CCC(=O)NC[C@@H](C(=O)N[C@@H](Cc2ccc(O)cc2)C(=O)N[C@@H](CCCNC(=N)N)C(=O)N[C@@H](CC(C)C)C(=O)N[C@@H](C)C(=O)N[C@@H](Cc2ccc(O)cc2)C(N)=O)NC(=O)[C@@H]2CCCN2C(=O)[C@@H](NC(=O)[C@@H](N)[C@@H](C)CC)CCC(=O)NC[C@@H](C(=O)N[C@@H](Cc2ccc(O)cc2)C(=O)N[C@@H](C)C(=O)N[C@@H](CC(C)C)C(=O)N[C@@H](CCCNC(=N)N)C(=O)N[C@@H](Cc2ccc(O)cc2)C(N)=O)NC(=O)[C@@H]2CCCN2C1=O (I: H-IEP[Dap]YALRY-NH2 / II: H-IEP[Dap]YRLAY-NH2; amide I:2-II:4, I:4-II:2) | 31.6 | -9.5 | 912 | – | 32
4 | CC[C@H](C)[C@H](N)C(=O)N[C@H]1CCC(=O)NCCCC[C@@H](C(=O)N[C@@H](Cc2ccc(O)cc2)C(=O)N[C@@H](CCCNC(=N)N)C(=O)N[C@@H](CC(C)C)C(=O)N[C@@H](CCCNC(=N)N)C(=O)N[C@@H](Cc2ccc(O)cc2)C(N)=O)NC(=O)[C@@H]2CCCN2C(=O)[C@@H](NC(=O)[C@@H](N)[C@@H](C)CC)CCC(=O)NCCCC[C@@H](C(=O)N[C@@H](Cc2ccc(O)cc2)C(=O)N[C@@H](CCCNC(=N)N)C(=O)N[C@@H](CC(C)C)C(=O)N[C@@H](CCCNC(=N)N)C(=O)N[C@@H](Cc2ccc(O)cc2)C(N)=O)NC(=O)[C@@H]2CCCN2C1=O (I: H-IEPKYRLRY-NH2 / II: H-IEPKYRLRY-NH2; amide I:2-II:4, I:4-II:2) | 25.1 | 56.4 | 158 | 23.4 | 6.3
5 | CC[C@H](C)[C@H](N)C(=O)N[C@H]1CCC(=O)NC[C@@H](C(=O)N[C@@H](Cc2ccc(O)cc2)C(=O)N[C@@H](CCCN=C(N)N)C(=O)N[C@@H](CC(C)C)C(=O)N[C@@H](CCCN=C(N)N)C(=O)N[C@@H](Cc2ccc(O)cc2)C(N)=O)NC(=O)[C@@H]2CCCN2C(=O)[C@@H](NC(=O)[C@@H](N)[C@@H](C)CC)CCC(=O)NC[C@@H](C(=O)N[C@@H](Cc2ccc(O)cc2)C(=O)N[C@@H](CCCN=C(N)N)C(=O)N[C@@H](CC(C)C)C(=O)N[C@@H](CCCN=C(N)N)C(=O)N[C@@H](Cc2ccc(O)cc2)C(N)=O)NC(=O)[C@@H]2CCCN2C1=O (I: H-IEP[Dap]YRLRY-NH2 / II: H-IEP[Dap]YRLRY-NH2; amide I:2-II:4, I:4-II:2) | 0.295 to 1.02 | 21.8 to 36.1 | 41.7 to 89.1 | 11.2 to 37.2 | 87 to 141
6 | CC[C@H](C)[C@H](N)C(=O)N[C@H]1CCC(=O)NCCC[C@@H](C(=O)N[C@@H](Cc2ccc(O)cc2)C(=O)N[C@@H](CCCNC(=N)N)C(=O)N[C@@H](CC(C)C)C(=O)N[C@@H](CCCNC(=N)N)C(=O)N[C@@H](Cc2ccc(O)cc2)C(N)=O)NC(=O)[C@@H]2CCCN2C(=O)[C@@H](NC(=O)[C@@H](N)[C@@H](C)CC)CCC(=O)NCCC[C@@H](C(=O)N[C@@H](Cc2ccc(O)cc2)C(=O)N[C@@H](CCCNC(=N)N)C(=O)N[C@@H](CC(C)C)C(=O)N[C@@H](CCCNC(=N)N)C(=O)N[C@@H](Cc2ccc(O)cc2)C(N)=O)NC(=O)[C@@H]2CCCN2C1=O (I: H-IEP[Orn]YRLRY-NH2 / II: H-IEP[Orn]YRLRY-NH2; amide I:2-II:4, I:4-II:2) | 12.9 | 33 | 63.1 | 4.27 | 4.9

The next lines start with results.

Row | Ki [1] [nM] | Rmax [2] [%] | Ki [3] [nM] | EC50 [4] [nM] | SMILES | Ratio Ki (Homo sapiens)
7 | 0.363 | 50.2 | 170 | 5.13 | CC[C@H](C)[C@H](N)C(=O)N[C@H]1CCC(=O)NC[C@@H](C(=O)N[C@@H](Cc2ccc(O)cc2)C(=O)N[C@@H](CCCNC(=N)N)C(=O)N[C@@H](CC(C)C)C(=O)N[C@@H](CCCNC(=N)N)C(=O)N[C@@H](Cc2ccc(O)cc2)C(N)=O)NC(=O)[C@@H]2CCCN2C(=O)[C@@H](NC(=O)[C@@H](N)[C@@H](C)CC)CCC(=O)NC[C@@H](C(=O)N[C@@H](Cc2ccc(O)cc2)C(=O)N[C@@H](CCCNC(=N)N)C(=O)N[C@@H](CC(C)C)C(=O)N[C@@H](C)C(=O)N[C@@H](Cc2ccc(O)cc2)C(N)=O)NC(=O)[C@@H]2CCCN2C1=O (I: H-IEP[Dap]YRLAY-NH2 / II: H-IEP[Dap]YRLRY-NH2; amide I:2-II:4, I:4-II:2) | 427
8 | 2.34 | 52.3 | 631 | 37.2 | CC[C@H](C)[C@H](N)C(=O)N[C@H]1CCC(=O)NC[C@@H](C(=O)N[C@@H](Cc2ccc(O)cc2)C(=O)N[C@@H](CCCNC(=N)N)C(=O)N[C@@H](CC(C)C)C(=O)N[C@@H](CCCNC(=N)N)C(=O)N[C@@H](Cc2ccc(O)cc2)C(N)=O)NC(=O)[C@@H]2CCCN2C(=O)[C@@H](NC(=O)[C@@H](N)[C@@H](C)CC)CCC(=O)NC[C@@H](C(=O)N[C@@H](C)C(=O)N[C@@H](CCCNC(=N)N)C(=O)N[C@@H](CC(C)C)C(=O)N[C@@H](CCCNC(=N)N)C(=O)N[C@@H](Cc2ccc(O)cc2)C(N)=O)NC(=O)[C@@H]2CCCN2C1=O (I: H-IEP[Dap]ARLRY-NH2 / II: H-IEP[Dap]YRLRY-NH2; amide I:2-II:4, I:4-II:2) | 269
9 | 0.275 | 48.2 | 129 | 12.9 | CC[C@H](C)[C@H](N)C(=O)N[C@H]1CCC(=O)NC[C@@H](C(=O)N[C@@H](Cc2ccc(O)cc2)C(=O)N[C@@H](CCCNC(=N)N)C(=O)N[C@@H](CC(C)C)C(=O)N[C@@H](CCCNC(=N)N)C(=O)N[C@@H](Cc2ccc(O)cc2)C(N)=O)NC(=O)[C@@H]2CCCN2C(=O)[C@@H](NC(=O)[C@@H](N)[C@@H](C)CC)CCC(=O)NC[C@@H](C(=O)N[C@@H](Cc2ccc(O)cc2)C(=O)N[C@@H](CCCNC(=N)N)C(=O)N[C@@H](C)C(=O)N[C@@H](CCCNC(=N)N)C(=O)N[C@@H](Cc2ccc(O)cc2)C(N)=O)NC(=O)[C@@H]2CCCN2C1=O (I: H-IEP[Dap]YRARY-NH2 / II: H-IEP[Dap]YRLRY-NH2; amide I:2-II:4, I:4-II:2) | 427
